According to ChEMBL document CHEMBL1121642, “Synthesis and antiherpetic activity of some 4-[(aryloxy)alkyl]pyrazoles” (1981):
≈ marks a conversion by molar mass, not a printed value. One block for each compound: values may come before it. Calls of active or inactive are those of the source. No cut-off for these calls is given here.

Columns and labels:
Human alphaherpesvirus 2 [1] = assay: Tested in vitro for minimum inhibitory activity against Herpes simplex virus type -2 (HSV-2); assay type: functional
Mus musculus [2] = assay: Effect on the survival rate of mouse infected with herpes genitalis (HSV-2) administered intravaginally at 5% dosage twice in a day; assay type: functional
Outline: (§1)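 HSV-2 mouse genital model, infected intravaginally. Drug prepared in water + 1% gum tragacanth and given intravaginally b.i.d. via saturated cotton tampons, starting 4 h postinfection. Tampons were re-dosed with 0.02 mL 6 h after insertion and replaced daily. Test ended at day 14, with survivors assigned survival time >14 days. Read-out: % survival and average survival time.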

Mus musculus [3] = assay: Effect on the survival rate of mouse infected with herpes genitalis (HSV-2) administered intravaginally at 2% dosage twice in a day; assay type: functional; outline: as §1
Human alphaherpesvirus 2 [4] = assay: Tested in vitro for minimum inhibitory activity against Herpes simplex virus type -2 (HSV-2); Inactive; assay type: functional, organism-based
Mus musculus [5] = species on record: Mus musculus; assay: Effect on the survival rate of mice infected intravaginally with Herpes simplex virus type -2 (HSV-2) at 10% dosage twice in a day; assay type: functional
Outline: (§2)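 Mice infected intravaginally with a tampon (dental pellet) saturated with HSV suspension. Aqueous drug solution given intravaginally b.i.d. on cotton tampons, starting 4 h postinfection. Each tampon stayed in 24 h, was re-moistened with 0.02 mL drug 6 h after insertion, and was replaced daily. Deaths were recorded daily to 14 days. Read-out: % survival and average survival time, with survivors scored >14 days.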

Mus musculus [6] = species on record: Mus musculus; assay: Effect on the survival rate of mice infected intravaginally with Herpes simplex virus type -2 (HSV-2) at 5% dosage twice in a day; assay type: functional; outline: as §2
Mus musculus [7] = species on record: Mus musculus; assay: Number of mice recovered from virus infected with Herpes simplex virus type-2 at 5% dosage twice in 1 st day out of 10 mice sampled; assay type: functional
Outline: (§3)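 Mice were infected intravaginally with HSV-2 Curtis strain. Starting 4 h postinfection, they were treated intravaginally with cotton tampons saturated with 10, 5, 2.5 or 1.25% drug solution, replaced daily, plus 0.02 mL added 6 h later. Vaginal washings with 1.5 mL M-199 were taken each morning on days 1–7, frozen at −70 °C and assayed in BSC-1 cells. Read-out: mice with recoverable virus/mice sampled.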

Mus musculus [8] = species on record: Mus musculus; assay: Number of mice recovered from virus infected with Herpes simplex virus type-2 at 5% dosage twice in 4 th day out of 10 mice sampled; assay type: functional; outline: as §3
Mus musculus [9] = species on record: Mus musculus; assay: Number of mice recovered from virus infected with Herpes simplex virus type-2 at 2.5% dosage twice in 1st day out of 10 mice sampled; assay type: functional; outline: as §3
Mus musculus [10] = species on record: Mus musculus; assay: Number of mice recovered from virus infected with Herpes simplex virus type-2 at 5% dosage twice in 2 nd day out of 10 mice sampled; assay type: functional; outline: as §3
Mus musculus [11] = species on record: Mus musculus; assay: Number of mice recovered from virus infected with Herpes simplex virus type-2 at 10% dosage twice in 4 th day out of 10 mice sampled; assay type: functional; outline: as §3
Mus musculus [12] = assay: Effect on the survival rate of mice infected with HSV-2 administered intravaginally at 10% dosage twice in a day; assay type: functional; outline: as §2
Mus musculus [13] = assay: Effect on the survival rate of mouse infected with herpes genitalis (HSV-2) administered intravaginally at 5% twice in a day; assay type: functional
Mus musculus [14] = assay: Effect on the survival rate of mice infected with HSV-2 administered intravaginally at 2.5% dosage twice in a day; assay type: functional; outline: as §2
Mus musculus [15] = species on record: Mus musculus; assay: Number of mice recovered from virus infected with Herpes simplex virus type-2 at 5% dosage twice in 3 rd day out of 10 mice sampled; assay type: functional; outline: as §3
Mus musculus [16] = assay: Effect on the survival rate of mice infected with HSV-1 administered intravaginally at 5% dosage twice in a day; assay type: functional; outline: as §2
Mus musculus [17] = species on record: Mus musculus; assay: Number of mice recovered from virus infected with Herpes simplex virus type-2 at 5% dosage twice in 7 th day out of 8 mice sampled; assay type: functional; outline: as §3
Mus musculus [18] = species on record: Mus musculus; assay: Number of mice recovered from virus infected with Herpes simplex virus type-2 at 2.5% dosage twice in 3 rd day out of 10 mice sampled; assay type: functional; outline: as §3
Mus musculus [19] = species on record: Mus musculus; assay: Number of mice recovered from virus infected with Herpes simplex virus type-2 at 10% dosage twice in 2 nd day out of 10 mice sampled; assay type: functional; outline: as §3
Mus musculus [20] = species on record: Mus musculus; assay: Number of mice recovered from virus infected with Herpes simplex virus type-2 at 1.25% dosage twice in 4 th day out of 10 mice sampled; assay type: functional; outline: as §3
Mus musculus [21] = species on record: Mus musculus; assay: Number of mice recovered from virus infected with Herpes simplex virus type-2 at 2.5% dosage twice in 4 th day out of 10 mice sampled; assay type: functional; outline: as §3
Mus musculus [22] = species on record: Mus musculus; assay: Number of mice recovered from virus infected with Herpes simplex virus type-2 at 2.5% dosage twice in 2 nd day out of 10 mice sampled; assay type: functional; outline: as §3
Mus musculus [23] = species on record: Mus musculus; assay: Number of mice recovered from virus infected with Herpes simplex virus type-2 at 1.25% dosage twice in 1st day out of 10 mice sampled; assay type: functional; outline: as §3
Mus musculus [24] = assay: Effect on the survival rate of mice infected with HSV-1 administered intravaginally at 1.25% dosage twice in a day; assay type: functional; outline: as §2
Mus musculus [25] = species on record: Mus musculus; assay: Number of mice recovered from virus infected with Herpes simplex virus type-2 at 1.25% dosage twice in 7 th day out of 10 mice sampled; assay type: functional; outline: as §3
Mus musculus [26] = species on record: Mus musculus; assay: Number of mice recovered from virus infected with Herpes simplex virus type-2 at 10% dosage twice in 3 rd day out of 10 mice sampled; assay type: functional; outline: as §3
Mus musculus [27] = species on record: Mus musculus; assay: Number of mice recovered from virus infected with Herpes simplex virus type-2 at 10% dosage twice in 7 th day out of 10 mice sampled; assay type: functional; outline: as §3
Mus musculus [28] = species on record: Mus musculus; assay: Number of mice recovered from virus infected with Herpes simplex virus type-2 at 2.5% dosage twice in 6 th day out of 10 mice sampled; assay type: functional; outline: as §3
Mus musculus [29] = species on record: Mus musculus; assay: Number of mice recovered from virus infected with Herpes simplex virus type-2 at 10% dosage twice in 6 th day out of 10 mice sampled; assay type: functional; outline: as §3
Mus musculus [30] = assay: Effect on the survival rate of mice infected with HSV-2 administered intravaginally at 5% dosage twice in a day; assay type: functional; outline: as §2
Mus musculus [31] = species on record: Mus musculus; assay: Number of mice recovered from virus infected with Herpes simplex virus type-2 at 1.25% dosage twice in 2 nd day out of 10 mice sampled; assay type: functional; outline: as §3
Mus musculus [32] = species on record: Mus musculus; assay: Number of mice recovered from virus infected with Herpes simplex virus type-2 at 5% dosage twice in 6 th day out of 8 mice sampled; assay type: functional; outline: as §3
Mus musculus [33] = assay: Effect on the survival rate of mice infected with HSV-2 administered intravaginally at 1.25% dosage twice in a day; assay type: functional; outline: as §2
Mus musculus [34] = species on record: Mus musculus; assay: Number of mice recovered from virus infected with Herpes simplex virus type-2 at 2.5% dosage twice in 7 th day out of 8 mice sampled; assay type: functional; outline: as §3
Mus musculus [35] = species on record: Mus musculus; assay: Number of mice recovered from virus infected with Herpes simplex virus type-2 at 1.25% dosage twice in 3 rd day out of 10 mice sampled; assay type: functional; outline: as §3
Mus musculus [36] = assay: Effect on the survival rate of mice iinfected with HSV-1 administered intravaginally at 2.5% dosage twice in a day; assay type: functional; outline: as §2
Mus musculus [37] = species on record: Mus musculus; assay: Number of mice recovered from virus infected with Herpes simplex virus type-2 at 10% dosage twice in 1st day out of 10 mice sampled; assay type: functional; outline: as §3
Mus musculus [38] = assay: Effect on the survival rate of mice iinfected with HSV-1 administered intravaginally at 1.25% dosage twice in a day; assay type: functional; outline: as §2
Mus musculus [39] = assay: Effect on the survival rate of mice infected with HSV-1 administered intravaginally at 2.5% dosage twice in a day; assay type: functional; outline: as §2
Mus musculus [40] = assay: Effect on the survival rate of mice infected with HSV-1 administered intravaginally at 10% dosage twice in a day; assay type: functional; outline: as §2

MIC (Human alphaherpesvirus 2 [1]): 12 µg/mL (≈ 29.3 µM)
SMILES: CCc1nn(CCO)c(CC)c1CCCCCCOc1ccc(OC)cc1Cl

SMILES: O=c1[nH]c(=O)n([C@H]2C[C@H](O)[C@@H](CO)O2)cc1I [IDOXURIDINE]
Average survival (Mus musculus [2]): >9 days
Survival (Mus musculus [2]): 10%
Average survival (Mus musculus [3]): >11 days
Survival (Mus musculus [3]): 40%

MIC (Human alphaherpesvirus 2 [4]): inactive
SMILES: CCc1n[nH]c(CC)c1CCCCCCOc1cc(Cl)c(OC)cc1Cl

SMILES: COc1ccc(OCCCCCCCc2c(C)nn(C)c2C)c(Cl)c1
Average survival (Mus musculus [5]): >10 days
Survival (Mus musculus [5]): 30%
Average survival (Mus musculus [6]): >7 days
Survival (Mus musculus [6]): 10%
MIC (Human alphaherpesvirus 2 [1]): 0.7 µg/mL (≈ 1.92 µM)

MIC (Human alphaherpesvirus 2 [4]): inactive
SMILES: CCc1n[nH]c(CC)c1CCCCCCOc1ccc(Br)cc1

SMILES: CCc1n[nH]c(CC)c1CCCCCCOc1ccc(OC)cc1Cl.CS(=O)(=O)O
No. of mice receovered (Mus musculus [7]): 1
No. of mice receovered (Mus musculus [8]): 0
No. of mice receovered (Mus musculus [9]): 0
No. of mice receovered (Mus musculus [10]): 0
No. of mice receovered (Mus musculus [11]): 0
Average survival (Mus musculus [12]): >13 days
Survival (Mus musculus [12]): 90%
Survival (Mus musculus [13]): 80%
Average survival (Mus musculus [14]): >12 days
Survival (Mus musculus [14]): 70%
No. of mice receovered (Mus musculus [15]): 0
Average survival (Mus musculus [16]): >12 days
Survival (Mus musculus [16]): 60%
No. of mice receovered (Mus musculus [17]): 0
No. of mice receovered (Mus musculus [18]): 0
No. of mice receovered (Mus musculus [19]): 0
Average survival (Mus musculus [2]): >13 days
No. of mice receovered (Mus musculus [20]): 0
No. of mice receovered (Mus musculus [21]): 0
No. of mice receovered (Mus musculus [22]): 1
No. of mice receovered (Mus musculus [23]): 0
Average survival (Mus musculus [24]): >10 days
No. of mice receovered (Mus musculus [25]): 0
No. of mice receovered (Mus musculus [26]): 0
No. of mice receovered (Mus musculus [27]): 0
No. of mice receovered (Mus musculus [28]): 0
No. of mice receovered (Mus musculus [29]): 0
Average survival (Mus musculus [30]): >13 days
Survival (Mus musculus [30]): 90%
No. of mice receovered (Mus musculus [31]): 1
No. of mice receovered (Mus musculus [32]): 0
Average survival (Mus musculus [33]): >10 days
Survival (Mus musculus [33]): 40%
No. of mice receovered (Mus musculus [34]): 0
No. of mice receovered (Mus musculus [35]): 0
Survival (Mus musculus [36]): 40%
Average survival (Mus musculus [3]): >11 days
Survival (Mus musculus [3]): 60%
No. of mice receovered (Mus musculus [37]): 0
Survival (Mus musculus [38]): 30%
Average survival (Mus musculus [39]): >11 days
Average survival (Mus musculus [40]): >13 days
Survival (Mus musculus [40]): 70%

MIC (Human alphaherpesvirus 2 [1]): 6 µg/mL (≈ 15.3 µM)
SMILES: CCCCn1nc(C)c(CCCCCCOc2ccc(OC)cc2Cl)c1C

MIC (Human alphaherpesvirus 2 [1]): 1.5 µg/mL (≈ 3.96 µM)
SMILES: CCCn1nc(C)c(CCCCCCOc2ccc(OC)cc2Cl)c1C

MIC (Human alphaherpesvirus 2 [1]): 6 µg/mL (≈ 17.8 µM)
SMILES: CCc1n[nH]c(CC)c1CCCCOc1ccc(OC)cc1Cl

MIC (Human alphaherpesvirus 2 [1]): 3 µg/mL (≈ 5.77 µM)
SMILES: CCc1nn(C(=O)CCCN2CCOCC2)c(CC)c1CCCCCCOc1ccc(OC)cc1Cl

MIC (Human alphaherpesvirus 2 [1]): 3 µg/mL (≈ 6.51 µM)
SMILES: COc1ccc(OCCCCCCc2c(-c3ccccc3)n[nH]c2-c2ccccc2)c(Cl)c1

MIC (Human alphaherpesvirus 2 [1]): 6 µg/mL (≈ 13.6 µM)
SMILES: CCc1nn(-c2ccccn2)c(CC)c1CCCCCCOc1ccc(OC)cc1Cl

MIC (Human alphaherpesvirus 2 [1]): 6 µg/mL (≈ 17.1 µM)
SMILES: CCc1n[nH]c(CC)c1CCCCCOc1ccc(OC)cc1Cl

MIC (Human alphaherpesvirus 2 [1]): 12 µg/mL (≈ 34.2 µM)
SMILES: CCc1n[nH]c(CC)c1CCCCCCOc1ccc(O)cc1Cl

MIC (Human alphaherpesvirus 2 [1]): 3 µg/mL (≈ 8.22 µM)
SMILES: CCc1nn(C)c(CC)c1CCCCCOc1ccc(OC)cc1Cl

SMILES: CCn1nc(C)c(CCCCCCOc2ccc(OC)cc2Cl)c1C
Average survival (Mus musculus [5]): >9 days
Survival (Mus musculus [5]): 30%
Average survival (Mus musculus [6]): >10 days
Survival (Mus musculus [6]): 30%
MIC (Human alphaherpesvirus 2 [1]): 0.7 µg/mL (≈ 1.92 µM)

SMILES: Nc1ncnc2c1ncn2[C@@H]1O[C@H](CO)[C@@H](O)[C@@H]1O [VIDARABINE]
Average survival (Mus musculus [2]): >13 days
Survival (Mus musculus [2]): 60%
Average survival (Mus musculus [3]): >9 days
Survival (Mus musculus [3]): 10%
